In ChEMBL document CHEMBL4689842, “EUbOPEN Chemogenomics Library wave 1” (2021):

Test system: Fibroblast
Assay: Multiplex assay against human fibroblast
Format: toxicity, cell-based
Method in brief: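 Tubulin, mitochondrial-mass and membrane-permeability phenotypes are per cents of healthy-nucleus cells. Cells were gated by CellPathfinder machine learning into Hoechst high-intensity objects or normal cells, normal cells into healthy, pyknosed or fragmented nuclei, and pyknosed cells into mitotic or apoptotic. Before that, live cells stained at seeding with Hoechst33342, BioTracker Green Microtubule Cytoskeleton Dye, MitoTracker Red and Annexin V Alexa Fluor 680 were imaged on a CQ1 microscope at 37°C and 5% CO2 after compound addition.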

[1] = 12 h, 1 µM, compound concentration 1 uM, replicate 1
[2] = 12 h, 1 µM, compound concentration 1 uM, replicate 2
[3] = 12 h, 10 µM, compound concentration 10 uM, replicate 1
[4] = 12 h, 10 µM, compound concentration 10 uM, replicate 2
[5] = 24 h, 1 µM, compound concentration 1 uM, replicate 1
[6] = 24 h, 1 µM, compound concentration 1 uM, replicate 2
[7] = 24 h, 10 µM, compound concentration 10 uM, replicate 1
[8] = 24 h, 10 µM, compound concentration 10 uM, replicate 2
[9] = 48 h, 1 µM, compound concentration 1 uM, replicate 1
[10] = 48 h, 1 µM, compound concentration 1 uM, replicate 2
[11] = 48 h, 10 µM, compound concentration 10 uM, replicate 1
[12] = 48 h, 10 µM, compound concentration 10 uM, replicate 2

With CC(C)OC(=O)N1CCC(Oc2ncnc3c2cnn3-c2ccc(S(C)(=O)=O)cc2F)CC1 the “Population Apoptotic (%)” value [1] was 64%, the “Population Fragmented Nuclei (%)” value [1] was 27% and the “Population Healthy Nuclei (%)” value [1] was 50%. The “Population Hoechst High Intensity Objects (%)” value [1] was 13%, the “Population Membrane Permeable-Phenotype (%)” value [1] was 27% and the “Population Mitochondria Different-Phenotype (%)” value [1] was 0%. For the same molecule, the “Population Mitotic Cells (%)” value [1] was 35%, the “Population Normal (%)” value [1] was 86% and the “Population Pyknosed Nuclei (%)” value [1] was 22%. For the same molecule, the “Population Tubulin-Different-Phenotype (%)” value [1] was 24%, the “Total Cell Count” value [1] was 86 and the “Population Apoptotic (%)” value [2] was 33%. The “Population Fragmented Nuclei (%)” value [2] was 5%, the “Population Healthy Nuclei (%)” value [2] was 91% and the “Population Hoechst High Intensity Objects (%)” value [2] was 7%. For the same molecule, the “Population Membrane Permeable-Phenotype (%)” value [2] was 4%, the “Population Mitochondria Different-Phenotype (%)” value [2] was 8% and the “Population Mitotic Cells (%)” value [2] was 66%. The “Population Normal (%)” value [2] was 92%, the “Population Pyknosed Nuclei (%)” value [2] was 3% and the “Population Tubulin-Different-Phenotype (%)” value [2] was 7%. For the same molecule, the “Total Cell Count” value [2] was 97, the “Population Apoptotic (%)” value [3] was 58% and the “Population Fragmented Nuclei (%)” value [3] was 21%. The “Population Healthy Nuclei (%)” value [3] was 43%, the “Population Hoechst High Intensity Objects (%)” value [3] was 10% and the “Population Membrane Permeable-Phenotype (%)” value [3] was 17%. The “Population Mitochondria Different-Phenotype (%)” value [3] was 22%, the “Population Mitotic Cells (%)” value [3] was 41% and the “Population Normal (%)” value [3] was 89%. The “Population Pyknosed Nuclei (%)” value [3] was 34%, the “Population Tubulin-Different-Phenotype (%)” value [3] was 58% and the “Total Cell Count” value [3] was 164. The “Population Apoptotic (%)” value [4] was 18%, the “Population Fragmented Nuclei (%)” value [4] was 5% and the “Population Healthy Nuclei (%)” value [4] was 77%. For the same molecule, the “Population Hoechst High Intensity Objects (%)” value [4] was 6%, the “Population Membrane Permeable-Phenotype (%)” value [4] was 0% and the “Population Mitochondria Different-Phenotype (%)” value [4] was 5%. The “Population Mitotic Cells (%)” value [4] was 81%, the “Population Normal (%)” value [4] was 93% and the “Population Pyknosed Nuclei (%)” value [4] was 16%. The “Population Tubulin-Different-Phenotype (%)” value [4] was 28%, the “Total Cell Count” value [4] was 72 and the “Population Apoptotic (%)” value [5] was 66%. For the same molecule, the “Population Fragmented Nuclei (%)” value [5] was 20%, the “Population Healthy Nuclei (%)” value [5] was 58% and the “Population Hoechst High Intensity Objects (%)” value [5] was 13%. The “Population Membrane Permeable-Phenotype (%)” value [5] was 33%, the “Population Mitochondria Different-Phenotype (%)” value [5] was 4% and the “Population Mitotic Cells (%)” value [5] was 33%. For the same molecule, the “Population Normal (%)” value [5] was 86%, the “Population Pyknosed Nuclei (%)” value [5] was 20% and the “Population Tubulin-Different-Phenotype (%)” value [5] was 45%. For the same molecule, the “Total Cell Count” value [5] was 83, the “Population Apoptotic (%)” value [6] was 50% and the “Population Fragmented Nuclei (%)” value [6] was 4%. The “Population Healthy Nuclei (%)” value [6] was 86%, the “Population Hoechst High Intensity Objects (%)” value [6] was 2% and the “Population Membrane Permeable-Phenotype (%)” value [6] was 5%. The “Population Mitotic Cells (%)” value [6] was 50%, the “Population Normal (%)” value [6] was 97% and the “Population Pyknosed Nuclei (%)” value [6] was 8%. The “Population Tubulin-Different-Phenotype (%)” value [6] was 9%, the “Total Cell Count” value [6] was 116 and the “Population Apoptotic (%)” value [7] was 43%. For the same molecule, the “Population Fragmented Nuclei (%)” value [7] was 24%, the “Population Healthy Nuclei (%)” value [7] was 48% and the “Population Hoechst High Intensity Objects (%)” value [7] was 12%. The “Population Membrane Permeable-Phenotype (%)” value [7] was 30%, the “Population Mitochondria Different-Phenotype (%)” value [7] was 16% and the “Population Mitotic Cells (%)” value [7] was 56%. The “Population Normal (%)” value [7] was 87%, the “Population Pyknosed Nuclei (%)” value [7] was 27% and the “Population Tubulin-Different-Phenotype (%)” value [7] was 72%. The “Total Cell Count” value [7] was 156, the “Population Apoptotic (%)” value [8] was 33% and the “Population Fragmented Nuclei (%)” value [8] was 5%. For the same molecule, the “Population Healthy Nuclei (%)” value [8] was 87%, the “Population Hoechst High Intensity Objects (%)” value [8] was 2% and the “Population Membrane Permeable-Phenotype (%)” value [8] was 1%. For the same molecule, the “Population Mitochondria Different-Phenotype (%)” value [8] was 2%, the “Population Mitotic Cells (%)” value [8] was 66% and the “Population Normal (%)” value [8] was 97%. The “Population Pyknosed Nuclei (%)” value [8] was 6%, the “Population Tubulin-Different-Phenotype (%)” value [8] was 31% and the “Total Cell Count” value [8] was 93. For the same molecule, the “Population Apoptotic (%)” value [9] was 77%, the “Population Fragmented Nuclei (%)” value [9] was 35% and the “Population Healthy Nuclei (%)” value [9] was 52%. For the same molecule, the “Population Hoechst High Intensity Objects (%)” value [9] was 25%, the “Population Membrane Permeable-Phenotype (%)” value [9] was 28% and the “Population Mitochondria Different-Phenotype (%)” value [9] was 0%. For the same molecule, the “Population Mitotic Cells (%)” value [9] was 22%, the “Population Normal (%)” value [9] was 74% and the “Population Pyknosed Nuclei (%)” value [9] was 12%. The “Population Tubulin-Different-Phenotype (%)” value [9] was 35%, the “Total Cell Count” value [9] was 99 and the “Population Apoptotic (%)” value [10] was 0%. For the same molecule, the “Population Fragmented Nuclei (%)” value [10] was 25%, the “Population Healthy Nuclei (%)” value [10] was 74% and the “Population Hoechst High Intensity Objects (%)” value [10] was 13%. The “Population Membrane Permeable-Phenotype (%)” value [10] was 31%, the “Population Mitochondria Different-Phenotype (%)” value [10] was 2% and the “Population Mitotic Cells (%)” value [10] was 0%. The “Population Normal (%)” value [10] was 86%, the “Population Pyknosed Nuclei (%)” value [10] was 0% and the “Population Tubulin-Different-Phenotype (%)” value [10] was 44%. The “Total Cell Count” value [10] was 73, the “Population Apoptotic (%)” value [11] was 46% and the “Population Fragmented Nuclei (%)” value [11] was 24%. For the same molecule, the “Population Healthy Nuclei (%)” value [11] was 51%, the “Population Hoechst High Intensity Objects (%)” value [11] was 17% and the “Population Membrane Permeable-Phenotype (%)” value [11] was 29%. For the same molecule, the “Population Mitochondria Different-Phenotype (%)” value [11] was 14%, the “Population Mitotic Cells (%)” value [11] was 53% and the “Population Normal (%)” value [11] was 82%. The “Population Pyknosed Nuclei (%)” value [11] was 23%, the “Population Tubulin-Different-Phenotype (%)” value [11] was 73% and the “Total Cell Count” value [11] was 143. The “Population Apoptotic (%)” value [12] was 66%, the “Population Fragmented Nuclei (%)” value [12] was 22% and the “Population Healthy Nuclei (%)” value [12] was 73%. For the same molecule, the “Population Hoechst High Intensity Objects (%)” value [12] was 7%, the “Population Membrane Permeable-Phenotype (%)” value [12] was 14% and the “Population Mitochondria Different-Phenotype (%)” value [12] was 4%. For the same molecule, the “Population Mitotic Cells (%)” value [12] was 33%, the “Population Normal (%)” value [12] was 92% and the “Population Pyknosed Nuclei (%)” value [12] was 3%. For the same molecule, the “Population Tubulin-Different-Phenotype (%)” value [12] was 44% and the “Total Cell Count” value [12] was 99.
